Legend:
[1] = Metabolic stability in human liver S9 fraction in PAPS co-factor system by RP-HPLC; assay type: ADME, subcellular
How it was run: (§1)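 Substrate at 100 µM with HLM or S9 at 1.6 mg/mL and 100 µM PAPS in 50 mM Tris–HCl pH 7.4, 37 °C. Started by adding HLM/S9. Aliquots at 0, 5, 15, 30, 45 and 60 min stopped in cold acetonitrile and run in duplicate. Sulfation taken from parent disappearance by RP-HPLC.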

[2] = Metabolic stability in human liver microsomes assessed as half life in NADPH co-factor system by RP-HPLC; assay type: ADME, Microsome
How it was run: (§2)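 Substrate at 100 µM with human liver microsomes or S9 at 1.6 mg/mL, NADPH-generating system (NADP+, 400 µM glucose-6-phosphate, DETAPAC, 4 IU/mL G6P dehydrogenase), 50 mM potassium phosphate pH 7.4, 37 °C with shaking. Started by adding HLM/S9. Aliquots at 0–60 min stopped in cold acetonitrile and run in duplicate. Parent loss measured by RP-HPLC.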

Liver microsomes [3] = experiment: Metabolic stability in human liver microsomes in PAPS co-factor system by RP-HPLC; assay type: ADME, Microsome; how it was run: as §1
Liver microsomes [4] = experiment: Metabolic stability in human liver microsomes in UDPG co-factor system by RP-HPLC; assay type: ADME, Microsome
How it was run: (§3)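 Glucuronidation with UDPG cofactor plus lecithin, using HLM or S9 in 50 mM potassium phosphate pH 7.4 at 37 °C with shaking. Started by adding HLM/S9. Aliquots at 0–60 min stopped in cold acetonitrile and run in duplicate. Parent disappearance followed by RP-HPLC.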

[5] = Metabolic stability in human liver S9 fraction assessed as half life in NADPH co-factor system by RP-HPLC; assay type: ADME, subcellular; how it was run: as §2
[6] = Metabolic stability in human liver S9 fraction in UDPG co-factor system by RP-HPLC; assay type: ADME, subcellular; how it was run: as §3
[7] = Inhibition of antigen receptor-mediated NF-kappaB activity in HEK293 cells after 16 hrs by luciferase reporter gene assay; settings: Homo sapiens, HEK293, 16 h
Cytochrome P450 3A4 = Cytochrome P450 3A4 (Homo sapiens, UniProt P08684); experiment: Inhibition of CYP3A4-mediated hydroxylation of testosterone in human liver microsomes in NADPH co-factor system by RP-HPLC; assay type: ADME, Microsome
Chain of Cytochrome P450 3A4 (P08684 whole entry): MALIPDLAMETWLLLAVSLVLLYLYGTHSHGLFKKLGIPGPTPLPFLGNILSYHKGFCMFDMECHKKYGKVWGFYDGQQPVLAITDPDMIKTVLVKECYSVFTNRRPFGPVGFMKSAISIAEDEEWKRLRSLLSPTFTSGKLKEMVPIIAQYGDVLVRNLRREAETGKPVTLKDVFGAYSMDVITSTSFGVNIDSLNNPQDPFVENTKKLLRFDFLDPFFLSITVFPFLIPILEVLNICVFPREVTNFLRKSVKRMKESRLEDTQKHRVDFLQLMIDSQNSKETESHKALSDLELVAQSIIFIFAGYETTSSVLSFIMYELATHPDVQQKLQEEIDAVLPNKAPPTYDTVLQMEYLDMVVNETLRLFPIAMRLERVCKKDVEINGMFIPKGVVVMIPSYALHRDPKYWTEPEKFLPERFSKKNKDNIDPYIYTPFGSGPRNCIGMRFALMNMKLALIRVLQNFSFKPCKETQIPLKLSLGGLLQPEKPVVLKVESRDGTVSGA

Row | Structure (SMILES) | IC50 [7] | further results
1 | Cc1cc2nc(NCCCO)n(CC(=O)c3cc(C(C)(C)C)c(O)c(C(C)(C)C)c3)c2cc1C | 0.07 µM | Stability [1]: Stable; half-life [2]: 5.5 h; Stability (Liver microsomes [3]): Stable; Stability (Liver microsomes [4]): Stable; half-life [5]: 15.2 h; Stability [6]: Stable
2 | COCCCNc1nc2cc(C)c(C)cc2n1CC(=O)c1cc(C(C)(C)C)c(OC)c(C(C)(C)C)c1 | 0.25 µM | –
3 | Cc1cc2nc(NCCCO)n(CC(=O)c3cc(C)c(O)c(C)c3)c2cc1C | > 5 µM | –
4 | COc1c(C(C)(C)C)cc(C(=O)Cn2c(NCCCO)nc3cc(C)c(C)cc32)cc1C(C)(C)C | 0.07 µM | IC50 (Cytochrome P450 3A4): 67 µM
5 | Cc1cc2nc(N3CCC(Cc4ccccc4)CC3)n(CC(=O)c3cc(C(C)(C)C)c(O)c(C(C)(C)C)c3)c2cc1C | > 5 µM | –
6 | COc1ccccc1N1CCN(c2nc3cc(C)c(C)cc3n2CC(=O)c2cc(C(C)(C)C)c(O)c(C(C)(C)C)c2)CC1 | > 5 µM | –
7 | Cc1cc2nc(N3CCN(Cc4ccccc4)CC3)n(CC(=O)c3cc(C(C)(C)C)c(O)c(C(C)(C)C)c3)c2cc1C | > 5 µM | Stability [1]: Stable; Stability (Liver microsomes [3]): Stable; Stability (Liver microsomes [4]): Stable; half-life [5]: 4.4 h; Stability [6]: Stable
8 | Cc1cc2nc(N3CCC(C)CC3)n(CC(=O)c3cc(C(C)(C)C)c(O)c(C(C)(C)C)c3)c2cc1C | > 5 µM | –
9 | Cc1cc2nc(N3CCN(CCO)CC3)n(CC(=O)c3cc(C(C)(C)C)c(O)c(C(C)(C)C)c3)c2cc1C | > 5 µM | Stability [1]: Stable; Stability (Liver microsomes [3]): Stable; Stability (Liver microsomes [4]): Stable; half-life [5]: 4.6 h; Stability [6]: Stable
10 | C#CCNc1nc2cc(C)c(C)cc2n1CC(=O)c1cc(C(C)(C)C)c(O)c(C(C)(C)C)c1 | > 8 µM | –
11 | Cc1cc2nc(N3CCCC(C)C3)n(CC(=O)c3cc(C(C)(C)C)c(O)c(C(C)(C)C)c3)c2cc1C (centres undefined) | > 5 µM | –
12 | Cc1cc2nc(N3CCCCC3)n(CC(=O)c3cc(C(C)(C)C)c(O)c(C(C)(C)C)c3)c2cc1C | > 5 µM | –
13 | Cc1cc2nc(N3CCC(O)CC3)n(CC(=O)c3cc(C(C)(C)C)c(O)c(C(C)(C)C)c3)c2cc1C | > 5 µM | –
14 | Cc1cc2nc(N3CCOCC3)n(CC(=O)c3cc(C(C)(C)C)c(O)c(C(C)(C)C)c3)c2cc1C | > 5 µM | –
15 | CCCCNc1nc2cc(C)c(C)cc2n1CC(=O)c1cc(C(C)(C)C)c(O)c(C(C)(C)C)c1 | 0.1 µM | –
16 | Cc1cc2nc(N3CCC(O)C3)n(CC(=O)c3cc(C(C)(C)C)c(O)c(C(C)(C)C)c3)c2cc1C (centres undefined) | > 5 µM | –

Row | Structure (SMILES) | IC50 [7] | further results
17 | Cc1cc2nc(N3CCN(C)CC3)n(CC(=O)c3cc(C(C)(C)C)c(O)c(C(C)(C)C)c3)c2cc1C | > 5 µM | –
18 | CCN1CCN(c2nc3cc(C)c(C)cc3n2CC(=O)c2cc(C(C)(C)C)c(O)c(C(C)(C)C)c2)CC1 | > 5 µM | –
19 | COCCCNc1nc2cc(C)c(C)cc2n1CC(=O)c1cc(C)c(O)c(C)c1 | > 5 µM | –
20 | Cc1cc2nc(N3CCCCC3CO)n(CC(=O)c3cc(C(C)(C)C)c(O)c(C(C)(C)C)c3)c2cc1C (centres undefined) | > 5 µM | –
21 | Cc1cc2nc(NCCCO)n(CC(=O)c3ccc(O)cc3)c2cc1C | > 5 µM | –
22 | COC[C@@H]1CCCN1c1nc2cc(C)c(C)cc2n1CC(=O)c1cc(C(C)(C)C)c(O)c(C(C)(C)C)c1 | > 5 µM | –
23 | CCC1C(C)CN(c2nc3cc(C)c(C)cc3n2CC(=O)c2cc(C(C)(C)C)c(O)c(C(C)(C)C)c2)C1C (centres undefined) | > 5 µM | –
24 | COCCCNc1nc2cc(C)c(C)cc2n1CC(=O)c1cc(C(C)(C)C)c(O)c(C(C)(C)C)c1 | 0.25 µM | IC50 (Cytochrome P450 3A4): 97 µM
25 | Cc1cc2nc(N3CCC[C@H]3CN3CCCC3)n(CC(=O)c3cc(C(C)(C)C)c(O)c(C(C)(C)C)c3)c2cc1C | > 5 µM | –
26 | Cc1cc2nc(N3CC(C)CC(C)C3)n(CC(=O)c3cc(C(C)(C)C)c(O)c(C(C)(C)C)c3)c2cc1C (centres undefined) | > 5 µM | –
27 | Cc1cc2nc(N3CCCC3)n(CC(=O)c3cc(C(C)(C)C)c(O)c(C(C)(C)C)c3)c2cc1C | > 5 µM | –
28 | Cc1cc2nc(N3CCCCC3C)n(CC(=O)c3cc(C(C)(C)C)c(O)c(C(C)(C)C)c3)c2cc1C (centres undefined) | > 5 µM | –
29 | Cc1cc2nc(N3CCCCC3CN(C)C)n(CC(=O)c3cc(C(C)(C)C)c(O)c(C(C)(C)C)c3)c2cc1C (centres undefined) | > 5 µM | –
30 | COCCCNc1nc2cc(C)c(C)cc2n1CC(=O)c1ccc(O)cc1 | > 5 µM | –
31 | C[C@]12CC[C@H]3[C@@H](CCC4=CC(=O)CC[C@@]43C)[C@@H]1CC[C@@H]2O [TESTOSTERONE] | – | half-life [2]: 0.8 h
